pIC50: −log10 of the molar value. Starred links: 1 amine or outer side, 2 acyl side, 3 side chain; linkers in the order of their positions; H or OH if unused. Positions of bridges follow the written chain, without caps; N, C: chain ends. Non-standard residues stand in square brackets, D forms with d. Residues, ends and D or L forms follow the SMILES beside them. Chains are numbered I, II in the order given. NHNH = N(N[*:2])[*:1]

The target of assay [1] is T1, Delta-type opioid receptor (Homo sapiens, UniProt P41143). The assay is described as follows: Displacement of [3H]DPDPE from delta opioid receptor. The procedure, abridged: (§1)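 Competition binding on membranes from transfected cells stably expressing the mu or delta opioid receptor. Radioligands were [3H]DAMGO for mu and [3H]DPDPE for delta.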
For orientation: Displacement assays read how much labelled ligand stays bound in the presence of the test substance.

Assay [2] has as its target Mu-type opioid receptor (Homo sapiens, UniProt P35372). The assay is described as follows: Displacement of [3H]DAMGO from mu opioid receptor. The essentials: as §1
Assay [3] deals with T1, Delta-type opioid receptor. The assay can be described thus: Agonistic efficacy at human delta opioid receptor by [35S]GTP-gammaS binding assay. It is filed as functional. The procedure, abridged: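 Cells expressing human DOR (delta) or rat MOR (mu) incubated with increasing test-compound concentrations and 0.1 nM [35S]GTP-gamma-S in assay buffer, duplicates, 90 min at 30 °C. Stopped by vacuum filtration through GF/B filters pretreated with assay buffer, then four washes with ice-cold 15 mM Tris/120 mM NaCl pH 7.4. Bound radioactivity counted by liquid scintillation after overnight extraction; Emax read as agonist-stimulated binding.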

The target of assay [4] is Mu-type opioid receptor (Rattus norvegicus, UniProt P33535). The assay is described as follows: Agonistic efficacy at rat mu opioid receptor by [35S]GTPgammaS binding assay.
For assay [5], the target named is Delta-type opioid receptor (Mus musculus, UniProt P32300). The assay can be described thus: Activity at delta opioid receptor in mouse vas deferens. It is filed as functional, tissue-based. The procedure, abridged:
(§2)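 Isolated tissue bioassays, mouse vas deferens for delta and guinea pig ileum LMMP for mu. Data fitted to the Hill equation by computerized non-linear least squares, giving IC50, relative potency and their standard errors. IC50 is the mean of at least four experiments.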

Assay [6] deals with Mu-type opioid receptor (Cavia porcellus, UniProt P97266). The assay can be described thus: Activity at mu opioid receptor in longitudinal muscle myenteric plexus from guinea pig ileum. The assay is classed as functional, tissue-based. The essentials:
as §2

T1 sequence (P41143 whole entry): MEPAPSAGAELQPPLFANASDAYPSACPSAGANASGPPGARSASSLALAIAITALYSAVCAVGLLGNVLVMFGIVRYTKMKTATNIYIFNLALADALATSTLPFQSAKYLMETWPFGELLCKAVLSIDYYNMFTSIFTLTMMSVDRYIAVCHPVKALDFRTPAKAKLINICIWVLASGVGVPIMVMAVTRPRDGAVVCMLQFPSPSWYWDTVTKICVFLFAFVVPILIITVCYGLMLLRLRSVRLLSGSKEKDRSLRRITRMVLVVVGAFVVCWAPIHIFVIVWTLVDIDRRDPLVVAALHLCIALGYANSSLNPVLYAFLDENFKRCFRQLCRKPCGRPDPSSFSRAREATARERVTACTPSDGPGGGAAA
Sequence of Mu-type opioid receptor (Rattus norvegicus, UniProt P33535) (P33535 whole entry): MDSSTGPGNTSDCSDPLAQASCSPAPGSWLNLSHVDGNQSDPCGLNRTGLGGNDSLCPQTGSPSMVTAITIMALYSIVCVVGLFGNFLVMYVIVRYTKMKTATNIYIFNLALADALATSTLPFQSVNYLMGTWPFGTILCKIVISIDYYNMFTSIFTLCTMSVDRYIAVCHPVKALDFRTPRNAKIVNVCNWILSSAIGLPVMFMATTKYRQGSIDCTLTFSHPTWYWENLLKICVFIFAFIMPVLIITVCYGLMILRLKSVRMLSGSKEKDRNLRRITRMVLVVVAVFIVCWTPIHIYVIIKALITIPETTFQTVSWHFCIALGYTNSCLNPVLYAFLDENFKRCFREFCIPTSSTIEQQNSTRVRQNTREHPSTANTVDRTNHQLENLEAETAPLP
Sequence of Mu-type opioid receptor (Homo sapiens, UniProt P35372) (P35372 whole entry): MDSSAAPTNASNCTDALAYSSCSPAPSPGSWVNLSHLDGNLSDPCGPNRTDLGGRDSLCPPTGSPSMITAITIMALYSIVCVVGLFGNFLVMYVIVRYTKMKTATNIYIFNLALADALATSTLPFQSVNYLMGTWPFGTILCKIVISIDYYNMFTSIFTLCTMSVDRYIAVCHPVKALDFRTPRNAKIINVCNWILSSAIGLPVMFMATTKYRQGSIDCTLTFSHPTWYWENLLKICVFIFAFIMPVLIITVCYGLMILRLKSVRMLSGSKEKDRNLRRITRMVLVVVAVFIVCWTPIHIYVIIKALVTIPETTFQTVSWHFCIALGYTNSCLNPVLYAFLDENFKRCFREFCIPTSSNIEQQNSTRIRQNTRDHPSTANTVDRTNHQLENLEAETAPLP
Sequence of Delta-type opioid receptor (Mus musculus, UniProt P32300) (P32300 whole entry): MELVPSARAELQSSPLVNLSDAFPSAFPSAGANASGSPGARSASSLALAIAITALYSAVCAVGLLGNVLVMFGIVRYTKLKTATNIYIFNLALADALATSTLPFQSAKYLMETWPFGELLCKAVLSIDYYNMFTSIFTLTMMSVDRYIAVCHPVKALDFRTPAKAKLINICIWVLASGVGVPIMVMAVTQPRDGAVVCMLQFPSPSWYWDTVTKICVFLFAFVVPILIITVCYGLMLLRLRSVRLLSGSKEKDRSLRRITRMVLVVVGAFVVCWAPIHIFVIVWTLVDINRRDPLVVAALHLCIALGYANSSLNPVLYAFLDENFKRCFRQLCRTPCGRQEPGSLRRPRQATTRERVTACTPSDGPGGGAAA
Sequence of Mu-type opioid receptor (Cavia porcellus, UniProt P97266) (P97266 whole entry): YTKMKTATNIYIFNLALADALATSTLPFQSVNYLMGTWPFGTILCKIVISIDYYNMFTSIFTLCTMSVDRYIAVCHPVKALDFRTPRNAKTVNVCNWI

Regarding `N[C@@H](Cc1ccc(O)cc1)C(=O)N[C@H]1CSSC[C@H](NC(=O)[C@@H](N)Cc2ccc(O)cc2)C(=O)NCC(=O)N[C@@H](Cc2ccccc2)C(=O)NNC(=O)[C@H](Cc2ccccc2)NC(=O)CNC1=O` (I: H-YCGF / II: H-YCGF; disulfide I:2-II:2; linker I:C-II:C via NHNH), the pIC50 in assay [1] is 7.28; in assay [2], 6.89; in assay [3], 6.59; in assay [4], 6.92; in assay [5], 6.24; in assay [6] it was 6.38. In assay [3], this compound had an Emax of 58%.
On to `C[C@@H](NC(=O)[C@@H](N)Cc1ccc(O)cc1)C(=O)NCC(=O)N[C@@H](Cc1ccccc1)C(=O)NNC(=O)[C@H](Cc1ccccc1)NC(=O)CNC(=O)[C@@H](C)NC(=O)[C@@H](N)Cc1ccc(O)cc1` [BIPHALIN], for which the Emax in assay [3] worked out at 27%. Besides, in assay [4], the pIC50 was 8.22.
In the case of `N[C@@H](Cc1ccc(O)cc1)C(=O)N[C@@H]1CSSC[C@@H](NC(=O)[C@@H](N)Cc2ccc(O)cc2)C(=O)NCC(=O)N[C@@H](Cc2ccccc2)C(=O)NNC(=O)[C@H](Cc2ccccc2)NC(=O)CNC1=O` (I: H-Y[dC]GF / II: H-Y[dC]GF; disulfide I:2-II:2; linker I:C-II:C via NHNH), the pIC50 in assay [1] was 9.06; in assay [2], 9.22; in assay [3] it was 9.06; in assay [4], 9.70; in assay [5], 8.00; in assay [6], 7.60. In assay [3], this compound yielded an Emax of 100%.

A word on the pIC50: it is −log10 of the IC50, conventionally taken in molar units. A higher pIC50 goes with a low IC50. As usually defined, the Emax is the maximal effect, on the per cent scale that the assay sets.

Values taken from ChEMBL document CHEMBL1147769 (Bioorg Med Chem Lett, 2006).
